Experimental data as given in ChEMBL document CHEMBL1649552 (2009).
In brackets after ≈: the same amount, converted by molar mass.

Experiments:
Assay type in all cases: functional
[1] = system: Staphylococcus aureus; experiment: Antibacterial activity against Staphylococcus aureus ATCC 29213 by CLSI M100-S17 method; conditions: ATCC29213
How it was run: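 Reference strain S. aureus ATCC 29213 was tested by CLSI broth microdilution in frozen in-house panels. Compound was dissolved and diluted in DMSO over doubling dilutions of 0.008 to 4 μg/ml.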

[2] = system: Staphylococcus aureus; experiment: Antibacterial activity against methicillin-susceptible Staphylococcus aureus by CLSI M100-S17 method
[3] = system: Staphylococcus aureus; experiment: Antibacterial activity against methicillin-resistant Staphylococcus aureus by CLSI M100-S17 method
[4] = system: Staphylococcus epidermidis; experiment: Antibacterial activity against methicillin-susceptible Staphylococcus epidermidis by CLSI M100-S17 method
[5] = system: Staphylococcus epidermidis; experiment: Antibacterial activity against methicillin-resistant Staphylococcus epidermidis by CLSI M100-S17 method
[6] = system: Streptococcus pneumoniae; experiment: Antibacterial activity against Streptococcus pneumoniae by CLSI M100-S17 method
[7] = system: Streptococcus pyogenes; experiment: Antibacterial activity against Streptococcus pyogenes by CLSI M100-S17 method
[8] = system: Streptococcus agalactiae; experiment: Antibacterial activity against Streptococcus agalactiae by CLSI M100-S17 method
[9] = system: Enterococcus faecalis; experiment: Antibacterial activity against Enterococcus faecalis by CLSI M100-S17 method
[10] = system: Enterococcus faecium; experiment: Antibacterial activity against Enterococcus faecium by CLSI M100-S17 method
[11] = system: Escherichia coli; experiment: Antibacterial activity against Escherichia coli by CLSI M100-S17 method
[12] = system: Klebsiella pneumoniae; experiment: Antibacterial activity against Klebsiella pneumoniae by CLSI M100-S17 method
[13] = system: Klebsiella oxytoca; experiment: Antibacterial activity against Klebsiella oxytoca by CLSI M100-S17 method
[14] = system: Enterobacter cloacae; experiment: Antibacterial activity against Enterobacter cloacae by CLSI M100-S17 method
[15] = system: Proteus mirabilis; experiment: Antibacterial activity against Proteus mirabilis by CLSI M100-S17 method
[16] = system: Serratia marcescens; experiment: Antibacterial activity against Serratia marcescens by CLSI M100-S17 method
[17] = system: Pseudomonas aeruginosa; experiment: Antibacterial activity against Pseudomonas aeruginosa by CLSI M100-S17 method
[18] = system: Stenotrophomonas maltophilia; experiment: Antibacterial activity against Stenotrophomonas maltophilia by CLSI M100-S17 method
[19] = system: Acinetobacter baumannii; experiment: Antibacterial activity against Acinetobacter baumannii by CLSI M100-S17 method
[20] = system: Moraxella catarrhalis; experiment: Antibacterial activity against Moraxella catarrhalis by CLSI M100-S17 method
[21] = system: Escherichia coli; experiment: Antibacterial activity against acrAB-deficient Escherichia coli AG100a
[22] = system: Escherichia coli; experiment: Antibacterial activity against Escherichia coli AG100

SMILES: Cc1c(CN(C)C(=O)/C=C/c2cnc3c(c2)CCC(=O)N3)oc2ccccc12 [AFN-1252]
- MIC [1]: 0.015 µg/mL (≈ 0.04 µM)
- MIC50 [2]: ≤ 0.008 µg/mL
- MIC90 [2]: ≤ 0.008 µg/mL
- MIC [3]: 0.008 µg/mL (≈ 0.0213 µM)
- MIC50 [4]: ≤ 0.008 µg/mL
- MIC90 [4]: 0.03 µg/mL (≈ 0.0799 µM)
- MIC [5]: 0.008 µg/mL (≈ 0.0213 µM)
- MIC90 [5]: ≤ 0.008 µg/mL
- MIC50 [6]: > 4 µg/mL
- MIC90 [6]: > 4 µg/mL
- MIC50 [7]: > 4 µg/mL
- MIC90 [7]: > 4 µg/mL
- MIC ([7]; read-out: MIC): > 4 µg/mL
- MIC [8]: > 4 µg/mL
- MIC50 [8]: > 4 µg/mL
- MIC90 [8]: > 4 µg/mL
- MIC [9]: > 4 µg/mL
- MIC50 [9]: > 4 µg/mL
- MIC90 [9]: > 4 µg/mL
- MIC50 [10]: > 4 µg/mL
- MIC90 [10]: > 4 µg/mL
- MIC50 [11]: 4 µg/mL (≈ 10.7 µM)
- MIC90 [11]: > 4 µg/mL
- MIC50 [12]: > 4 µg/mL
- MIC90 [12]: > 4 µg/mL
- MIC50 [13]: > 4 µg/mL
- MIC90 [13]: > 4 µg/mL
- MIC50 [14]: > 4 µg/mL
- MIC90 [14]: > 4 µg/mL
- MIC50 [15]: 4 µg/mL (≈ 10.7 µM)
- MIC90 [15]: > 4 µg/mL
- MIC50 [16]: 4 µg/mL (≈ 10.7 µM)
- MIC90 [16]: > 4 µg/mL
- MIC [17]: > 4 µg/mL
- MIC50 [17]: > 4 µg/mL
- MIC90 [17]: > 4 µg/mL
- MIC [18]: > 4 µg/mL
- MIC50 [18]: > 4 µg/mL
- MIC90 [18]: > 4 µg/mL
- MIC [19]: > 4 µg/mL
- MIC50 [19]: > 4 µg/mL
- MIC90 [19]: > 4 µg/mL
- MIC50 [20]: > 4 µg/mL
- MIC90 [20]: > 4 µg/mL
- MIC [21]: 0.016 µg/mL (≈ 0.0426 µM)
- MIC [22]: > 32 µg/mL
